Data taken from ChEMBL document CHEMBL1240504, “Synthesis of substituted thieno[2,3-d]pyrimidine-2,4-dithiones and their S-glycoside analogues as potential antiviral and antibacterial agents” (Eur J Med Chem, 2010).
In brackets after ≈: the same amount, converted by molar mass.

How the values were obtained:
CCRF-CEM = assay: Cytotoxicity against […] human CEM cells after 6 days by XTT assay; format: cell-based; conditions: 144 h
Outline: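 Uninfected CEM cultures given serial compound dilutions (DMSO, 1:200 final dilution). Incubated 6 days at 37 °C, 5% CO2, then read by XTT formazan. IC50 is the molar concentration causing 50% inhibition of cell growth.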

Escherichia coli [1] = assay: Antibacterial activity against Escherichia coli MTCC 41 after 12 to 16 hrs by turbidity assay; format: functional
Outline: (§1)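 Broth dilution MIC in LB broth. Tubes inoculated, incubated 12–16 h and scored by eye for turbidity (growth) versus clear (no growth).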

Escherichia coli [2] = assay: Antibacterial activity against Escherichia coli MTCC 41 at 128 mg/ml after 16 hrs by disk diffusion test; format: functional; parameters: dose or concentration left out as unconfirmed; conditions: MTCC 41, 16 h, read-out: IZ
Escherichia coli [3] = assay: Antibacterial activity against Escherichia coli MTCC 41 at 64 mg/ml after 16 hrs by disk diffusion test; format: functional; parameters: dose or concentration left out as unconfirmed; conditions: MTCC 41, 16 h, read-out: IZ
Staphylococcus aureus [4] = assay: Antibacterial activity against Staphylococcus aureus MTCC 1144 after 12 to 16 hrs by turbidity assay; format: functional; outline: as §1
Staphylococcus aureus [5] = assay: Antibacterial activity against Staphylococcus aureus MTCC 1144 at 128 mg/ml after 16 hrs by disk diffusion test; format: functional; parameters: dose or concentration left out as unconfirmed; conditions: MTCC 1144, 16 h, read-out: IZ
Staphylococcus aureus [6] = assay: Antibacterial activity against Staphylococcus aureus MTCC 1144 at 64 mg/ml after 16 hrs by disk diffusion test; format: functional; conditions: MTCC 1144, 16 h, read-out: IZ
Outline: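 Disk diffusion (zone of inhibition). Bacterial isolate spread evenly over an agar plate. A filter disk carrying a known amount of compound was placed on the surface and the compound left to diffuse. The inhibition zone in the lawn was read after 16 h incubation.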

Pseudomonas putida [7] = assay: Antibacterial activity against ampicillin-resistant Pseudomonas putida MTCC 1072 after 12 to 16 hrs by turbidity assay; format: functional; outline: as §1
Pseudomonas putida [8] = assay: Antibacterial activity against ampicillin-resistant Pseudomonas putida MTCC 1072 at 128 mg/ml after 16 hrs by disk diffusion test; format: functional; parameters: dose or concentration left out as unconfirmed; conditions: MTCC 1072, 16 h, read-out: IZ
Pseudomonas putida [9] = assay: Antibacterial activity against ampicillin-resistant Pseudomonas putida MTCC 1072 at 64 mg/ml after 16 hrs by disk diffusion test; format: functional; parameters: dose or concentration left out as unconfirmed; conditions: MTCC 1072, 16 h, read-out: IZ
Human alphaherpesvirus 1 [10] = assay: Antiviral activity against HSV1 infected in african green monkey Vero cells after 6 hrs by plaque reduction assay; format: functional; parameters: scale not given: the % may be the effect or the level left
Outline: (§2)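 Modified plaque reduction in 96-well trays with no thickening overlay. Compounds dissolved in DMSO and diluted into medium, then serially diluted and added in triplicate to confluent Vero monolayers. Titred HSV-1 added in medium with 10% calf serum. Incubated 6 h at 37 °C, 5% CO2. Cells fixed with 3.7% formaldehyde and examined visually. The end-point concentration was taken from the dilution series.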

Human alphaherpesvirus 1 [11] = assay: Antiviral activity against HSV1 infected in african green monkey Vero cells assessed as minimum antiviral concentration after 6 hrs; format: functional; outline: as §2
Vero = assay: Cytotoxicity against african green monkey Vero cells assessed as loss of monolayer present around the plaques; format: cell-based; conditions: Chlorocebus sabaeus
Outline: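 Vero monolayers in serial-dilution trays with HSV-1, run in triplicate, 6 h at 37 °C, 5% CO2. Cells fixed with 3.7% formaldehyde and examined visually. IC50 is the concentration giving about 50% loss of the monolayer around HSV-1 plaques.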

[12] = tested on: Human immunodeficiency virus 1; assay: Antiviral activity against HIV1 infected in human CEM cells assessed as protection against virus-induced cytopathic effect after 6 days by XTT assay; format: functional, organism-based; conditions: Human immunodeficiency virus 1, CCRF-CEM, 144 h
Outline: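 CEM T4 lymphocytes received serially diluted compounds (DMSO stock diluted 1:100 in medium, 1:200 final dilution), then HIV-1. Incubated 6 days at 37 °C, 5% CO2. Formazan read spectrophotometrically after XTT, with microscopic check for viable cells. EC50 is the concentration giving 50% protection against the HIV cytopathic effect. AZT-treated wells served as positive control.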

[13] = Therapeutic index, ratio of IC50 for human CEM cells to EC50 for HIV1; format: cell-based, CCRF-CEM; conditions: read-out: Ratio IC50/EC50
Outline: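 CEM T4 lymphocytes, with or without HIV-1, were incubated with serially diluted compounds (DMSO solution diluted 1:100 in medium; 1:200 final dilution after cells and virus were added) at 37 °C in 5% CO2 for 6 days. Controls were untreated and AZT-treated. Read-out was XTT formazan, measured spectrophotometrically plus microscopy. EC50 is 50% protection from cytopathic effect; IC50 is 50% growth inhibition in uninfected cultures.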

SMILES	IC50 (CCRF-CEM)	MIC (Escherichia coli [1])	zone of inhibition (Escherichia coli [2])	zone of inhibition (Escherichia coli [3])	MIC (Staphylococcus aureus [4])	zone of inhibition (Staphylococcus aureus [5])	zone of inhibition at 64000 µg/mL (Staphylococcus aureus [6])	MIC (Pseudomonas putida [7])	zone of inhibition (Pseudomonas putida [8])	zone of inhibition (Pseudomonas putida [9])	Activity (Human alphaherpesvirus 1 [10])	MAC (Human alphaherpesvirus 1 [11])	IC50 (Vero)	EC50 [12]	selectivity ratio [13]
Cc1cn([C@H]2C[C@H](N=[N+]=[N-])[C@@H](CO)O2)c(=O)[nH]c1=O [ZIDOVUDINE]	700 nM	–	–	–	–	–	–	–	–	–	–	–	–	–	–
OC[C@H]1O[C@@H](Sc2nc3sc4c(c3c(=S)[nH]2)CCCCC4)[C@H](O)[C@@H](O)[C@@H]1O	–	> 128 µg/mL	< 1 mm	< 1 mm	> 128 µg/mL	< 1 mm	< 1 mm	> 128 µg/mL	< 1 mm	< 1 mm	–	–	–	–	–
OC[C@H]1O[C@@H](Sc2nc3sc4c(c3c(=S)[nH]2)CCCCC4)[C@@H](O)[C@@H]1O	> 100000 nM	128 µg/mL (≈ 320 µM)	> 3 mm	> 2 mm	128 µg/mL (≈ 320 µM)	> 3 mm	> 2 mm	128 µg/mL (≈ 320 µM)	> 3 mm	> 2 mm	24%	0.21 µM	> 1460 nM	> 100000 nM	> 1
OC[C@H]1O[C@@H](Sc2nc3sc4c(c3c(=S)[nH]2)CCCCC4)[C@H](O)[C@@H](O)[C@H]1O	> 100000 nM	–	–	–	–	–	–	–	–	–	0%	–	380 nM	> 100000 nM	> 1
S=c1[nH]c(=S)c2c3c(sc2[nH]1)CCCCC3	5250 nM	64 µg/mL (≈ 238 µM)	> 3 mm	> 3 mm	> 128 µg/mL	> 2 mm	> 2 mm	128 µg/mL (≈ 477 µM)	> 3 mm	> 2 mm	0%	–	90 nM	> 100000 nM	> 19.1
CSc1nc2sc3c(c2c(=S)[nH]1)CCCCC3	> 100000 nM	128 µg/mL (≈ 453 µM)	> 3 mm	< 1 mm	128 µg/mL (≈ 453 µM)	> 3 mm	> 2 mm	128 µg/mL (≈ 453 µM)	> 3 mm	< 1 mm	0%	–	450 nM	> 100000 nM	> 1
CC(=O)OC[C@H]1O[C@@H](Sc2nc3sc4c(c3c(=S)[nH]2)CCCC4)[C@H](OC(C)=O)[C@@H](OC(C)=O)[C@@H]1OC(C)=O	> 100000 nM	> 128 µg/mL	> 2 mm	< 1 mm	> 128 µg/mL	< 1 mm	< 1 mm	> 128 µg/mL	> 2 mm	> 2 mm	0%	–	560 nM	> 100000 nM	> 1
S=c1c2c3c(sc2nc2n(-c4ccccc4)nc(-c4ccccc4)n12)CCCC3	–	128 µg/mL (≈ 309 µM)	> 3 mm	< 1 mm	128 µg/mL (≈ 309 µM)	> 3 mm	< 1 mm	128 µg/mL (≈ 309 µM)	> 3 mm	< 1 mm	–	–	–	–	–
CC(=O)OC[C@H]1O[C@@H](Sc2nc3sc4c(c3c(=S)[nH]2)CCCCC4)[C@H](OC(C)=O)[C@@H](OC(C)=O)[C@@H]1OC(C)=O	–	> 128 µg/mL	> 2 mm	> 2 mm	> 128 µg/mL	> 2 mm	> 2 mm	128 µg/mL (≈ 214 µM)	> 3 mm	> 2 mm	–	–	–	–	–
CCOC(=O)c1nn(-c2ccc(C)cc2)c2nc3sc4c(c3c(=S)n12)CCCC4	–	128 µg/mL (≈ 301 µM)	> 3 mm	< 1 mm	128 µg/mL (≈ 301 µM)	> 3 mm	> 2 mm	128 µg/mL (≈ 301 µM)	> 3 mm	< 1 mm	–	–	–	–	–
CC(=O)c1nn(-c2ccc(Cl)cc2)c2nc3sc4c(c3c(=S)n12)CCCC4	> 100000 nM	–	–	–	–	–	–	–	–	–	0%	–	90 nM	> 100000 nM	> 1
OC[C@H]1O[C@@H](Sc2nc3sc4c(c3c(=S)[nH]2)CCCC4)[C@H](O)[C@@H](O)[C@@H]1O	> 100000 nM	> 128 µg/mL	< 1 mm	< 1 mm	> 128 µg/mL	< 1 mm	< 1 mm	128 µg/mL (≈ 307 µM)	> 3 mm	< 1 mm	0%	–	610 nM	> 100000 nM	> 1
CC(=O)OC[C@H]1O[C@@H](Sc2nc3sc4c(c3c(=S)[nH]2)CCCCC4)[C@@H](OC(C)=O)[C@@H]1OC(C)=O	> 100000 nM	> 128 µg/mL	< 1 mm	< 1 mm	> 128 µg/mL	< 1 mm	< 1 mm	> 128 µg/mL	< 1 mm	< 1 mm	0%	–	1150 nM	> 100000 nM	> 1
CC(=O)c1nn(-c2ccc(Cl)cc2)c2nc3sc4c(c3c(=S)n12)CCCCC4	> 100000 nM	–	–	–	–	–	–	–	–	–	0%	–	70 nM	> 100000 nM	> 1
CC1(C)S[C@@H]2[C@H](NC(=O)[C@H](N)c3ccccc3)C(=O)N2[C@H]1C(=O)O [AMPICILLIN]	–	16 µg/mL (≈ 45.8 µM)	> 5 mm	> 5 mm	–	> 5 mm	> 5 mm	> 256 µg/mL	0 mm	0 mm	–	–	–	–	–
S=c1[nH]c(=S)c2c3c(sc2[nH]1)CCCC3	6500 nM	64 µg/mL (≈ 252 µM)	> 3 mm	> 3 mm	128 µg/mL (≈ 503 µM)	> 3 mm	< 1 mm	128 µg/mL (≈ 503 µM)	> 3 mm	< 1 mm	0%	–	70 nM	> 100000 nM	> 15.4
C[C@@]1(CO)[C@H](O)CC[C@@]2(C)[C@H]1CC[C@H]1C[C@@H]3C[C@@]12CC[C@]3(O)CO [APHIDICOLIN]	–	–	–	–	–	–	–	–	–	–	100%	0.02 µM	580 nM	–	–
CC(=O)OC[C@H]1O[C@@H](Sc2nc3sc4c(c3c(=S)[nH]2)CCCC4)[C@@H](OC(C)=O)[C@@H]1OC(C)=O	> 100000 nM	64 µg/mL (≈ 125 µM)	> 3 mm	> 3 mm	64 µg/mL (≈ 125 µM)	> 3 mm	> 3 mm	128 µg/mL (≈ 250 µM)	> 3 mm	< 1 mm	0%	–	1390 nM	> 100000 nM	> 1
CSc1nc2sc3c(c2c(=S)[nH]1)CCCC3	> 100000 nM	128 µg/mL (≈ 477 µM)	> 3 mm	< 1 mm	128 µg/mL (≈ 477 µM)	> 3 mm	< 1 mm	128 µg/mL (≈ 477 µM)	> 3 mm	< 1 mm	0%	–	640 nM	> 100000 nM	> 1
CC(=O)c1nn(-c2ccc([N+](=O)[O-])cc2)c2nc3sc4c(c3c(=S)n12)CCCC4	–	64 µg/mL (≈ 150 µM)	> 3 mm	> 3 mm	> 128 µg/mL	> 2 mm	> 2 mm	128 µg/mL (≈ 301 µM)	> 3 mm	> 2 mm	–	–	–	–	–
